Test results from the EternaBench riboswitch data.

Test system: MS2 coat protein
Experiment: apparent Kd, MS2 coat protein; higher = weaker binding; RNA-MaP array; FMN 200 µM where present
Procedure, shortened: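 Each design was made on Illumina sequencing-chip clusters by stalled E. coli RNA polymerase and titrated with SNAP-549-labelled MS2 coat protein from 0.7 or 1.5 nM, doubling to 3 µM, in the absence and then the presence of constant ligand. The buffer was 100 mM Tris-HCl pH 7.5, 80 mM KCl, 4 mM MgCl2, BSA, DTT, yeast tRNA and Tween-20. The apparent Kd is the median of filtered per-cluster fits of binding curves, with green signal normalised to red-channel RNA signal and control-cluster median Fmax.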

[1] = designed as: OFF switch for flavin mononucleotide, no ligand
[2] = ligand present: flavin mononucleotide, designed as: OFF switch for flavin mononucleotide
[3] = designed as: ON switch for flavin mononucleotide, no ligand
[4] = ligand present: flavin mononucleotide, designed as: ON switch for flavin mononucleotide

Sequence	apparent Kd [1]	apparent Kd [2]	apparent Kd [3]	apparent Kd [4]
GCACUUAGAGAUGAACCGUUACUAACAUGAGGAUCACCCAUGUAGGAUAUGCUAAUAGUAUUGAAGCAGAAGGACACUAAGUGC	5.25 nM	6.51 nM		
AUCGUUGACUGGACGAGAAUAGGGCAGGAUAUACAUGAGGAUCACCCAUGUGAAGCACGAAAGAGGUAGAAGGGCCCACGUCAU		20.5 nM		
AGCAUGUGAGGAUAUGCAGACUCCGGUAAAUCUGGAGUCCGGUAGAAGGCACAUGAGGAUCACCCAUGUGAGAU	43.4 nM	119 nM		
UGACGGCACACAGGAUAUAGUGCAGAAAGUGUACUAGAAGGGUGAGCACUCGUCCGGGCACAUGAGGAUCACCCAUGUCGUCGA			207 nM	512 nM
AAAACGGCGCGUCCCGCACCAACUACAGAAGGCCAACAUGAGGAUCACCCAUGUACAAACUAGAUGGAGGAUAUGUAGGUUCUA			6.76 nM	4.63 nM
UAAAAGACUAGCAUUCUAAAGAUCACAUGAGGAUCACCCAUGUAGGAUAUGAGCAGAAAAUCUGCUCAGAAGGACAUGCUAGUC	5.51 nM	6.02 nM		
CUUUCGUGAGGAUAUGUGGCUUCGAUCGUGAGAUCGAAAAUACAGAAGGCACAUGAGGAUCACCCAUGUUCCUC	37.8 nM	456 nM		
AGCGUAUGAACAUGAGGAUCACCCAUGUAAACGGAAACGAAUGAGGAUAUCGAUAGCAAAGCUAUCGAGAAGGCAUGGGACGCU			159 nM	36.4 nM
UUGGAGUACGUAGGAUAUGUAGGAUAUUCCUACAUGAGGAUCACCCAUGUAUGCAUGGAAGAAGGACAGAAGGACGUGCUCCAU			219 nM	16 nM
UUCAAGUUGCGAGGAUAUCGUGUUAACAUGAGGAUCACCCAUGUAAAGGUAUAUUAAAUUAUCUUCGAGAAGGCGCUUAAUGUA			22.6 nM	20.3 nM
AAAAAGUGAGGAUAUACAUGAGGAUCACCCAUGUGAAAUCGGAAAAAAAAGGAAAAAAGUAGAAGGCACAAAAA	24.2 nM	24.3 nM		
AAUACACAUGAGGAUCACCCAUGUCAGGAUAUGCGGAAUAAGACUUUGGUCGAUAAAUGUAGAAGGGACGUUUA	34.3 nM	33.4 nM		
GUCAGCUCGUGAGGAUAUACAACACUGCUUCGGAAGUGUAUUAAGAUCACAUGAGGAUCACCCAUGUAGAAGGCACGAGCUGAU	13.7 nM	225 nM		
AAGAAGUGAGGAUAUGCUGCUCGUCACUUGCGUGAUGAGUAGCAGAAGGCACAUGAGGAUCACCCAUGUAAAGA	44 nM	53 nM		
AAGUCACAUGAGGAUCACCCAUGUCGUAAACGAUGAGGAUAUAGGAAAAAAAAAAAAAAACUAGAAGGUAUAACAA			69.3 nM	69.1 nM
AAACCGCUAGGAUAUACGAAAUAAAACUCUGUACUUGAGGUACAUGAGGAUCACCCAUGUAGAAGGAGCUCGGA	119 nM	229 nM		
AAAACAUGAGGAUCACCCAUGUUUAGAUCGGUCGAUAGAGGUGAGGAUAUACUAAGUUAAGGCUGGUAGAAGGCACUGGGUACA			62.4 nM	42 nM
GCCAUCGCAUGAGGAUAUGCUCCGGUUUCCGGAGCAGAAGGCAUGUCGUUAGACAUGAGGAUCACCCAUGUAGUUAAGAUGGCA			999 nM	41.1 nM
GCUGCCGCUGCAGGAUAUCAGCACGUGUAGUGCUGAGAAGGGCACAUGAGGAUCACCCAUGUGAUCAAUUAAUAAGCGUGCAGC	6.86 nM	16.5 nM		
AUUUAUCUAGGAUAUACAUGAGGAUCACCCAUGUUGAAGCGUAGGUACCUUUCCGAAUGUAGAAGGAGAGCACC	19.9 nM	22.2 nM		
GGGUGACAUGAGGAUCACCCAUGUCAGGAUAUGCUUGAGCUUGAGAAAUCGAGUUCGAGUAGAAGGGACUGCCC	47.3 nM	72.3 nM		
CCACGUCCCAUUAACAUGAGGAUCACCCAUGUCAAAAGACAUGAGGAUAUGGUACCUAAUUGGUACCAGAAGGCAUGGACGUGG			691 nM	114 nM
UGAUAGGACAGAGGAUAUACGUGCUAGAGAUACUAGCUAAUAAUCCUUACAUGAGGAUCACCCAUGUAGAAGGCUGUCCUAUCU	19.5 nM	45.5 nM		
